The values below come from ChEMBL document CHEMBL1146519, “Acaricidal activity of tonka bean extracts. Synthesis and structure-activity relationships of bioactive derivatives” (J Nat Prod, 2003).

For this assay, the system named is Dermatophagoides pteronyssinus. In words: Pesticidal activity against Dermatophagoides pteronyssinus after 24 hrs. It is filed as functional, organism-based. Summed up: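 D. pteronyssinus reared on 90% yeast powder/10% beard shavings at 25 °C, 75% RH, dark. Compounds in absolute EtOH dried 24 h on 2 cm2 well bottoms; rims glued. 100 mites per well, 24 h at 25 °C, 75% RH, dark. Dead = no movement when prodded. Abbott-corrected mortality; EC50 by linear regression. Seven 2-fold dilutions, 0.01–0.640 g/m2, triplicate, repeated after one week.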

In turn, `O=C(OCc1ccccc1)c1ccccc1` [BENZYL BENZOATE] had an EC50 of 0.025 g/m2.

Molecule `O=C(OCc1ccccc1)c1cccc(O)c1` displayed an EC50 of 0.495 g/m2.

Molecule `c1ccc(C2CCc3ccccc3O2)cc1` (stereo unspecified) [FLAVANE] showed an EC50 of 0.15 g/m2.

For `O=c1cc(-c2ccccc2)oc2ccccc12` [FLAVONE], the EC50 is reported as 0.5 g/m2.

For the molecule `Cc1ccc2oc(=O)ccc2c1`, the EC50 is listed as 0.04 g/m2.

`O=C(/C=C/c1ccccc1)OCc1ccccc1` [BENZYL CINNAMATE] yielded an EC50 of 0.18 g/m2.

Take `O=C(OCc1ccccc1)c1cc(=O)c2ccccc2o1`: the EC50 is given as 0.495 g/m2.

Turning to `O=C(OCc1ccccc1)c1cc2ccccc2oc1=O`, the EC50 was determined as 0.28 g/m2.

Take `Oc1ccccc1CCCc1ccccc1` [CHALCANE]: the EC50 is 0.31 g/m2.

The molecule `O=Cc1cc(C(=O)OCc2ccccc2)ccc1O` had an EC50 of 0.242 g/m2.

`O=C(OCc1ccccc1)c1ccccc1O` [BENZYL SALICYLATE] yielded an EC50 of 0.025 g/m2.

Turning to `O=c1cc(O)c2ccccc2o1` [4-HYDROXYCOUMARINS], the EC50 is listed as more than 1.5 g/m2.

`O=C1CCOc2ccccc21` [CHROMANONE] displayed an EC50 of 0.07 g/m2.

With `O=c1ccoc2ccccc12` [CHROMONE], the EC50 is recorded as 0.037 g/m2.

Take `O=C(OCc1ccccc1)c1ccc(O)cc1`: the EC50 worked out at 0.495 g/m2.

`O=C(OCc1ccccc1)c1ccc(=O)oc1` [BENZYL COUMALATE]: the EC50 is recorded as 0.495 g/m2.

In turn, `O=C1CC(c2ccccc2)Oc2ccccc21` (stereo unspecified) [FLAVANONE] came in with an EC50 of 0.09 g/m2.

Molecule `O=C(OCc1ccccc1)c1ccc2oc(=O)ccc2c1` displayed an EC50 of 0.495 g/m2.

The molecule `O=C(OCc1ccccc1)c1cccc2oc(=O)ccc12` gave an EC50 of 0.495 g/m2.

As for `O=c1ccc2ccc(O)cc2o1` [UMBELLIFERONE], the EC50 was more than 1.5 g/m2.

For the molecule `O=c1ccc2ccccc2o1` [COUMARIN], the EC50 is listed as 0.032 g/m2.
